Data as given in ChEMBL document CHEMBL1137499, “A new opioid designed multiple ligand derived from the micro opioid agonist endomorphin-2 and the delta opioid antagonist pharmacophore Dmt-Tic” (Bioorg Med Chem, 2007).
Numbered stars: 1 amine (or outer) side, 2 acyl side, 3 side chain; on linkers, the order of the positions; unused ones are H or OH. Square brackets hold non-standard residues; d marks the D form. Peptide text beside a SMILES is read from it. ξ: configuration not given here. Dmt = Cc1cc(O)cc(C)c1C[C@H](N)C(=O)O; Ethylenediamine = C(CN[*:2])N[*:1]; ξTic = O=C(O)C1Cc2ccccc2CN1

Assays:
[1] = target: Mu-type opioid receptor (Cavia porcellus, UniProt P97266); test: Agonist activity at mu-opioid receptor in Hartley guinea pig ileum assessed as inhibition of electrically-stimulated muscle contraction; type: functional, tissue-based
Chain of Mu-type opioid receptor (Cavia porcellus, UniProt P97266) (P97266 whole entry): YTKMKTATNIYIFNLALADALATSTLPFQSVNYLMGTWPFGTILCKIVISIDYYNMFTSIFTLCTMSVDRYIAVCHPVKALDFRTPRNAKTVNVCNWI
Method in brief: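 Myenteric plexus longitudinal muscle strips (2-3 cm) from small intestine of male Hartley guinea pigs, held in organ baths of balanced salt solution, pH 7.5. Inhibition of electrically evoked contraction was measured. IC50 (nM) was read from dose-response curves, with dermorphin as internal standard. Values are means ± SE of five or six separate assays.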

[2] = target: Delta-type opioid receptor (Rattus norvegicus, UniProt P33533); test: Displacement of [3H]deltorphin 2 from delta-opioid receptor in Sprague-Dawley rat brain P2 synaptosome membrane; type: tissue-based
Chain of Delta-type opioid receptor (P33533 whole entry): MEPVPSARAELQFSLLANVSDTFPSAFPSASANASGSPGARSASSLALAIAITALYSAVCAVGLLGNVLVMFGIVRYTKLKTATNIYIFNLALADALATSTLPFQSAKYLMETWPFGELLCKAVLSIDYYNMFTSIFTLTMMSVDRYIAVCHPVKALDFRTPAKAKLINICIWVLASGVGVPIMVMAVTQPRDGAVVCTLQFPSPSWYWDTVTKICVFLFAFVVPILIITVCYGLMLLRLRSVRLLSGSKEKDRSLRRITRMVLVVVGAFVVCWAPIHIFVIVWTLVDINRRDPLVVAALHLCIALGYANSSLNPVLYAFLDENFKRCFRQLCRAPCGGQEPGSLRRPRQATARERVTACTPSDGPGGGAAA
Method in brief: (§1)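 Competition binding at equilibrium, 2.5 h at room temperature (23 °C), on rat brain P2 synaptosomes. Filters were soaked in 0.1% polyethylenimine and washed three times with ice-cold buffered BSA. Duplicate assays used 5-8 doses and 3-5 independent membrane preparations. Ki was derived by Cheng-Prusoff; means ± SE.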

[3] = target: Mu-type opioid receptor (Rattus norvegicus, UniProt P33535); test: Displacement of [3H]DAMGO from mu-opioid receptor in Sprague-Dawley rat brain P2 synaptosome membrane; type: tissue-based; method in brief: as §1
Chain of Mu-type opioid receptor (Rattus norvegicus, UniProt P33535) (P33535 whole entry): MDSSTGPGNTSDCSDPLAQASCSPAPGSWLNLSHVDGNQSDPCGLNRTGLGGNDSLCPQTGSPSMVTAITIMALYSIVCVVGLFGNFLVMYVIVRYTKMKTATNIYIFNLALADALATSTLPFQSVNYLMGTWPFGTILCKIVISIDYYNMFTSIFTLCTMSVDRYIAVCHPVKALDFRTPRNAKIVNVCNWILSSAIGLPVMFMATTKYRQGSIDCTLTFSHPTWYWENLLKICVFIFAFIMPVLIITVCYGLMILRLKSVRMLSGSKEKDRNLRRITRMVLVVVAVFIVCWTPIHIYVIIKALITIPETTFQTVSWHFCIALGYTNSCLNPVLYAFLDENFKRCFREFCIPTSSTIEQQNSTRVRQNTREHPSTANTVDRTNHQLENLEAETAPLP

[4] = species: Rattus norvegicus; test: Selectivity for mu-opioid receptor over delta opiod receptor in Sprague-Dawley rat brain P2 synaptosome membrane; type: tissue-based
[5] = species: Rattus norvegicus; test: Selectivity for delta-opioid receptor over mu opiod receptor in Sprague-Dawley rat brain P2 synaptosome membrane; type: tissue-based

`Cc1cc(O)cc(C)c1C[C@H](N)C(=O)N1Cc2ccccc2C[C@H]1C(=O)NCCNC(=O)[C@H](Cc1ccccc1)NC(=O)[C@H](Cc1ccccc1)NC(=O)[C@@H]1CCCN1C(=O)[C@@H](N)Cc1ccc(O)cc1` was tested, and the IC50 [1] was 25.1 nM, the Ki [2] was 1.45 nM and the Ki [3] was 1.03 nM.

`Cc1cc(O)cc(C)c1C[C@H](N)C(=O)N1Cc2ccccc2CC1C(=O)NCCNC(=O)[C@H](Cc1ccccc1)NC(=O)[C@H](Cc1ccccc1)NC(=O)[C@@H]1CCCN1C(=O)[C@@H](N)Cc1ccc(O)cc1` (stereo partly drawn) showed a Ratio Ki [4] of 1.41.

`Cc1cc(O)cc(C)c1C[C@H](N)C(=O)N1Cc2ccccc2CC1C(=O)NCCN` (stereo partly drawn) (H-[Dmt]-[ξTic]-Ethylenediamine) gave a Ratio Ki [5] of 3.36, an IC50 [1] of 286 nM and a Ki [2] of 1.81 nM. It also gave a Ki [3] of 2.72 nM.
